Assay results taken from ChEMBL document CHEMBL1151428, “Capability of 11 antipneumococcal antibiotics to select for resistance by multistep and single-step methodologies” (2007).
Converted amounts (≈) assume the structure as drawn.

Columns and labels:
Format in all cases: functional
Streptococcus pneumoniae [1] = assay: Antimicrobial activity against drug-resistant Streptococcus pneumoniae isolate 2527 after 20 passages with azithromycin measured after 10 antibiotic-free subculture by multi-step resistance selection technique
In short: (§1)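 Mutants selected by daily broth passage in subinhibitory drug in cation-adjusted Mueller-Hinton broth with 5% lysed horse blood. Stability was tested by 10 daily passages on blood agar without antibiotic, then macrodilution MIC.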

Streptococcus pneumoniae [2] = assay: Antimicrobial activity against drug-resistant Streptococcus pneumoniae isolate 3243 after 29 passages with Telithromycin measured after 10 antibiotic-free subculture by multi-step resistance selection technique; in short: as §1
Streptococcus pneumoniae [3] = assay: Antimicrobial activity against drug-resistant Streptococcus pneumoniae isolate 3413 by NCCLS M7-A7 method
Streptococcus pneumoniae [4] = assay: Antimicrobial activity against drug-resistant Streptococcus pneumoniae isolate 1077 after 29 passages with azithromycin measured after 10 antibiotic-free subculture by multi-step resistance selection technique; in short: as §1
Streptococcus pneumoniae [5] = assay: Antimicrobial activity against drug-resistant Streptococcus pneumoniae isolate 3243 by NCCLS M7-A7 method
Streptococcus pneumoniae [6] = assay: Antimicrobial activity against drug-resistant Streptococcus pneumoniae isolate 1076 by NCCLS M7-A7 method
Streptococcus pneumoniae [7] = assay: Antimicrobial activity against drug-resistant Streptococcus pneumoniae isolate 3676 after 50 passages with moxifloxacin measured after 10 antibiotic-free subculture by multi-step resistance selection technique
Streptococcus pneumoniae [8] = assay: Antimicrobial activity against drug-resistant Streptococcus pneumoniae isolate 37 after 14 passages with Telithromycin measured after 10 antibiotic-free subculture by multi-step resistance selection technique
Streptococcus pneumoniae [9] = assay: Antimicrobial activity against drug-resistant Streptococcus pneumoniae isolate 1076 after 14 passages with Telithromycin measured after 10 antibiotic-free subculture by multi-step resistance selection technique; in short: as §1
Streptococcus pneumoniae [10] = assay: Antimicrobial activity against drug-resistant Streptococcus pneumoniae isolate 3676 after 44 passages by multi-step resistance selection technique
In short: (§2)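 Daily serial passage in broth at subinhibitory drug levels: 1 ml cation-adjusted Mueller-Hinton broth with 5% lysed horse blood; fresh broth for tigecycline. Each day 10 μl inoculum taken from the tube one to two dilutions below MIC matching growth-control turbidity, used to set next MIC. Continued until ≥8-fold MIC rise, minimum 14, maximum 50 passages; MIC read by macrodilution.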

Streptococcus pneumoniae [11] = assay: Antimicrobial activity against drug-resistant Streptococcus pneumoniae isolate 3243 after 41 passages by multi-step resistance selection technique
In short: (§3)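 Daily serial passage in subinhibitory drug levels in 1 ml cation-adjusted Mueller-Hinton broth with 5% lysed horse blood; fresh broth for tigecycline. Each day, 10 μl were taken from the tube one to two dilutions below the MIC whose turbidity matched the growth control, and used to set the next MIC. […] MIC by macrodilution.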

Streptococcus pneumoniae [12] = assay: Antimicrobial activity against drug-resistant Streptococcus pneumoniae isolate 3676 after 14 passages with Telithromycin measured after 10 antibiotic-free subculture by multi-step resistance selection technique
Streptococcus pneumoniae [13] = assay: Antimicrobial activity against drug-resistant Streptococcus pneumoniae isolate 3665 after 38 passages with moxifloxacin measured after 10 antibiotic-free subculture by multi-step resistance selection technique
Streptococcus pneumoniae [14] = assay: Antimicrobial activity against drug-resistant Streptococcus pneumoniae isolate 3009 after 18 passages with levofloxacin measured after 10 antibiotic-free subculture by multi-step resistance selection technique; in short: as §1
Streptococcus pneumoniae [15] = assay: Antimicrobial activity against drug-resistant Streptococcus pneumoniae isolate 3274 after 48 passages with Telithromycin measured after 10 antibiotic-free subculture by multi-step resistance selection technique; in short: as §1
Streptococcus pneumoniae [16] = assay: Antimicrobial activity against drug-resistant Streptococcus pneumoniae isolate 3009 after 21 passages with gemifloxacin measured after 10 antibiotic-free subculture by multi-step resistance selection technique; in short: as §1
Streptococcus pneumoniae [17] = assay: Antimicrobial activity against drug-resistant Streptococcus pneumoniae isolate 3665 after 26 passages by multi-step resistance selection technique; in short: as §2
Streptococcus pneumoniae [18] = assay: Antimicrobial activity against drug-resistant Streptococcus pneumoniae isolate 1077 by NCCLS M7-A7 method
Streptococcus pneumoniae [19] = assay: Antimicrobial activity against drug-resistant Streptococcus pneumoniae isolate 3665 by NCCLS M7-A7 method
Streptococcus pneumoniae [20] = assay: Antimicrobial activity against drug-resistant Streptococcus pneumoniae isolate 3676 by NCCLS M7-A7 method
Streptococcus pneumoniae [21] = assay: Antimicrobial activity against drug-resistant Streptococcus pneumoniae isolate 1076 after 35 passages with moxifloxacin measured after 10 antibiotic-free subculture by multi-step resistance selection technique; in short: as §1
Streptococcus pneumoniae [22] = assay: Antimicrobial activity against drug-resistant Streptococcus pneumoniae isolate 3009 after 19 passages with moxifloxacin measured after 10 antibiotic-free subculture by multi-step resistance selection technique; in short: as §1
Streptococcus pneumoniae [23] = assay: Antimicrobial activity against drug-resistant Streptococcus pneumoniae isolate 3243 after 41 passages with clarithromycin measured after 10 antibiotic-free subculture by multi-step resistance selection technique
Streptococcus pneumoniae [24] = assay: Antimicrobial activity against drug-resistant Streptococcus pneumoniae isolate 3243 after 20 passages with moxifloxacin measured after 10 antibiotic-free subculture by multi-step resistance selection technique; in short: as §1
Streptococcus pneumoniae [25] = assay: Antimicrobial activity against drug-resistant Streptococcus pneumoniae isolate 24 after 14 passages with Telithromycin measured after 10 antibiotic-free subculture by multi-step resistance selection technique; in short: as §1
Streptococcus pneumoniae [26] = assay: Antimicrobial activity against drug-resistant Streptococcus pneumoniae isolate 1635 after 14 passages with azithromycin measured after 10 antibiotic-free subculture by multi-step resistance selection technique; in short: as §1
Streptococcus pneumoniae [27] = assay: Antimicrobial activity against drug-resistant Streptococcus pneumoniae isolate 1635 after 49 passages by multi-step resistance selection technique; in short: as §3
Streptococcus pneumoniae [28] = assay: Antimicrobial activity against drug-resistant Streptococcus pneumoniae isolate 3665 after 14 passages with Telithromycin measured after 10 antibiotic-free subculture by multi-step resistance selection technique
Streptococcus pneumoniae [29] = assay: Antimicrobial activity against drug-resistant Streptococcus pneumoniae isolate 1077 after 50 passages by multi-step resistance selection technique
In short: (§4)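 Daily serial passage in subinhibitory drug levels in 1 ml cation-adjusted Mueller-Hinton broth with 5% lysed horse blood; fresh broth for tigecycline. Each day, 10 μl were taken from the tube one to two dilutions below the MIC whose turbidity matched the growth control, and used to set the next MIC. MIC by macrodilution.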

Streptococcus pneumoniae [30] = assay: Antimicrobial activity against drug-resistant Streptococcus pneumoniae isolate 1635 after 14 passages with clindamycin measured after 10 antibiotic-free subculture by multi-step resistance selection technique
Streptococcus pneumoniae [31] = assay: Antimicrobial activity against drug-resistant Streptococcus pneumoniae isolate 3009 after 25 passages by multi-step resistance selection technique; in short: as §3
Streptococcus pneumoniae [32] = assay: Antimicrobial activity against drug-resistant Streptococcus pneumoniae isolate 2527 after 50 passages by multi-step resistance selection technique; in short: as §3
Streptococcus pneumoniae [33] = assay: Antimicrobial activity against drug-resistant Streptococcus pneumoniae isolate 3009 by NCCLS M7-A7 method
Streptococcus pneumoniae [34] = assay: Antimicrobial activity against drug-resistant Streptococcus pneumoniae isolate 3274 by NCCLS M7-A7 method
Streptococcus pneumoniae [35] = assay: Antimicrobial activity against drug-resistant Streptococcus pneumoniae isolate 37 by NCCLS M7-A7 method
Streptococcus pneumoniae [36] = assay: Antimicrobial activity against drug-resistant Streptococcus pneumoniae isolate 3274 after 50 passages by multi-step resistance selection technique; in short: as §4
Streptococcus pneumoniae [37] = assay: Antimicrobial activity against drug-resistant Streptococcus pneumoniae isolate 3243 after 33 passages with azithromycin measured after 10 antibiotic-free subculture by multi-step resistance selection technique; in short: as §1
Streptococcus pneumoniae [38] = assay: Antimicrobial activity against drug-resistant Streptococcus pneumoniae isolate 3413 after 50 passages by multi-step resistance selection technique; in short: as §4
Streptococcus pneumoniae [39] = assay: Antimicrobial activity against drug-resistant Streptococcus pneumoniae isolate 24 by NCCLS M7-A7 method
Streptococcus pneumoniae [40] = assay: Antimicrobial activity against drug-resistant Streptococcus pneumoniae isolate 3665 after 26 passages with clarithromycin measured after 10 antibiotic-free subculture by multi-step resistance selection technique
Streptococcus pneumoniae [41] = assay: Antimicrobial activity against drug-resistant Streptococcus pneumoniae isolate 24 after 50 passages with moxifloxacin measured after 10 antibiotic-free subculture by multi-step resistance selection technique; in short: as §1
Streptococcus pneumoniae [42] = assay: Antimicrobial activity against drug-resistant Streptococcus pneumoniae isolate 1077 after 49 passages with clindamycin measured after 10 antibiotic-free subculture by multi-step resistance selection technique
Streptococcus pneumoniae [43] = assay: Antimicrobial activity against drug-resistant Streptococcus pneumoniae isolate 1635 after 49 passages with clarithromycin measured after 10 antibiotic-free subculture by multi-step resistance selection technique
Streptococcus pneumoniae [44] = assay: Antimicrobial activity against drug-resistant Streptococcus pneumoniae isolate 3413 after 30 passages with Telithromycin measured after 10 antibiotic-free subculture by multi-step resistance selection technique; in short: as §1
Streptococcus pneumoniae [45] = assay: Antimicrobial activity against drug-resistant Streptococcus pneumoniae isolate 1635 by NCCLS M7-A7 method
Streptococcus pneumoniae [46] = assay: Antimicrobial activity against drug-resistant Streptococcus pneumoniae isolate 2527 by NCCLS M7-A7 method
Streptococcus pneumoniae [47] = assay: Antimicrobial activity against drug-resistant Streptococcus pneumoniae isolate 1077 after 15 passages with Telithromycin measured after 10 antibiotic-free subculture by multi-step resistance selection technique; in short: as §1
Streptococcus pneumoniae [48] = assay: Antimicrobial activity against drug-resistant Streptococcus pneumoniae isolate 3676 after 44 passages with clarithromycin measured after 10 antibiotic-free subculture by multi-step resistance selection technique
Streptococcus pneumoniae [49] = assay: Antimicrobial activity against drug-resistant Streptococcus pneumoniae isolate 3009 after 25 passages with clarithromycin measured after 10 antibiotic-free subculture by multi-step resistance selection technique
Streptococcus pneumoniae [50] = assay: Antimicrobial activity against drug-resistant Streptococcus pneumoniae isolate 2527 after 14 passages with gemifloxacin measured after 10 antibiotic-free subculture by multi-step resistance selection technique; in short: as §1

SMILES: CC[C@H]1OC(=O)[C@H](C)[C@@H](O[C@H]2C[C@@](C)(OC)[C@@H](O)[C@H](C)O2)[C@H](C)[C@@H](O[C@@H]2O[C@H](C)C[C@H](N(C)C)[C@H]2O)[C@](C)(OC)C[C@@H](C)C(=O)[C@H](C)[C@@H](O)[C@]1(C)O [CLARITHROMYCIN]
- MIC (Streptococcus pneumoniae [1]): 16 µg/mL (≈ 21.4 µM)
- MIC (Streptococcus pneumoniae [2]): > 64 µg/mL
- MIC (Streptococcus pneumoniae [3]): 8 µg/mL (≈ 10.7 µM)
- MIC (Streptococcus pneumoniae [4]): > 64 µg/mL
- MIC (Streptococcus pneumoniae [5]): 0.016 µg/mL (≈ 0.0214 µM)
- MIC (Streptococcus pneumoniae [6]): > 64 µg/mL
- MIC (Streptococcus pneumoniae [7]): 4 µg/mL (≈ 5.35 µM)
- MIC (Streptococcus pneumoniae [8]): > 64 µg/mL
- MIC (Streptococcus pneumoniae [9]): > 64 µg/mL
- MIC (Streptococcus pneumoniae [10]): 32 µg/mL (≈ 42.8 µM)
- MIC (Streptococcus pneumoniae [11]): 0.25 µg/mL (≈ 0.334 µM)
- MIC (Streptococcus pneumoniae [12]): 2 µg/mL (≈ 2.67 µM)
- MIC (Streptococcus pneumoniae [13]): 2 µg/mL (≈ 2.67 µM)
- MIC (Streptococcus pneumoniae [14]): 8 µg/mL (≈ 10.7 µM)
- MIC (Streptococcus pneumoniae [15]): 1 µg/mL (≈ 1.34 µM)
- MIC (Streptococcus pneumoniae [16]): 16 µg/mL (≈ 21.4 µM)
- MIC (Streptococcus pneumoniae [17]): 16 µg/mL (≈ 21.4 µM)
- MIC (Streptococcus pneumoniae [18]): 0.016 µg/mL (≈ 0.0214 µM)
- MIC (Streptococcus pneumoniae [19]): 2 µg/mL (≈ 2.67 µM)
- MIC (Streptococcus pneumoniae [20]): 4 µg/mL (≈ 5.35 µM)
- MIC (Streptococcus pneumoniae [21]): > 64 µg/mL
- MIC (Streptococcus pneumoniae [22]): 8 µg/mL (≈ 10.7 µM)
- MIC (Streptococcus pneumoniae [23]): 0.25 µg/mL (≈ 0.334 µM)
- MIC (Streptococcus pneumoniae [24]): 0.004 µg/mL (≈ 0.00535 µM)
- MIC (Streptococcus pneumoniae [25]): > 64 µg/mL
- MIC (Streptococcus pneumoniae [26]): > 64 µg/mL
- MIC (Streptococcus pneumoniae [27]): > 64 µg/mL
- MIC (Streptococcus pneumoniae [28]): 2 µg/mL (≈ 2.67 µM)
- MIC (Streptococcus pneumoniae [29]): 0.008 µg/mL (≈ 0.0107 µM)
- MIC (Streptococcus pneumoniae [30]): 0.5 µg/mL (≈ 0.668 µM)
- MIC (Streptococcus pneumoniae [31]): > 64 µg/mL
- MIC (Streptococcus pneumoniae [32]): 0.016 µg/mL (≈ 0.0214 µM)
- MIC (Streptococcus pneumoniae [33]): 16 µg/mL (≈ 21.4 µM)
- MIC (Streptococcus pneumoniae [34]): 0.008 µg/mL (≈ 0.0107 µM)
- MIC (Streptococcus pneumoniae [35]): > 64 µg/mL
- MIC (Streptococcus pneumoniae [36]): 0.03 µg/mL (≈ 0.0401 µM)
- MIC (Streptococcus pneumoniae [37]): 0.5 µg/mL (≈ 0.668 µM)
- MIC (Streptococcus pneumoniae [38]): 8 µg/mL (≈ 10.7 µM)
- MIC (Streptococcus pneumoniae [39]): > 64 µg/mL
- MIC (Streptococcus pneumoniae [40]): 8 µg/mL (≈ 10.7 µM)
- MIC (Streptococcus pneumoniae [41]): > 64 µg/mL
- MIC (Streptococcus pneumoniae [42]): > 64 µg/mL
- MIC (Streptococcus pneumoniae [43]): > 64 µg/mL
- MIC (Streptococcus pneumoniae [44]): 16 µg/mL (≈ 21.4 µM)
- MIC (Streptococcus pneumoniae [45]): 0.5 µg/mL (≈ 0.668 µM)
- MIC (Streptococcus pneumoniae [46]): 0.008 µg/mL (≈ 0.0107 µM)
- MIC (Streptococcus pneumoniae [47]): > 64 µg/mL
- MIC (Streptococcus pneumoniae [48]): 16 µg/mL (≈ 21.4 µM)
- MIC (Streptococcus pneumoniae [49]): 64 µg/mL (≈ 85.6 µM)
- MIC (Streptococcus pneumoniae [50]): 0.016 µg/mL (≈ 0.0214 µM)
